Data set [1] deals with SiHa. Nature of the data set: Antitumor activity against human SiHa cells xenografted in BALB/C nude mouse assessed as tumor weight at 1 mg/kg, ip administered daily after 3 weeks (reference value: 511.6 mg). The class given is functional.
The subject of the next data set is Mus musculus. Nature of the data set: Toxicity in BALB/C nude mouse xenografted with human SiHa cells assessed as change in body weight at 1 mg/kg, ip administered daily after 3 weeks. The class given is organism-based. The settings on record: in vivo, 504 h. In outline:
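SiHa cells implanted in the right armpit of BALB/c nu/nu mice. At approximately 50 mm3, mice randomized (n = 8/group) to vehicle, compound 2.5 or 5.0 mg/kg, or doxorubicin 1.0 mg/kg, given ip daily for 3 weeks. Body weight and signs of pain, distress or discomfort monitored; tumors excised and weighed. Data given as mean ± SEM, t test against vehicle.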
(Xenograft models place foreign cells or tissue in a host animal.)

Data set [2] concerns SiHa. Kind of data set: Antitumor activity against human SiHa cells xenografted in BALB/C nude mouse assessed as tumor growth inhibition at 1 mg/kg, ip administered daily after 3 weeks relative to control. It counts as functional. The settings on record: 504 h, read-out: TGI.
Data set [3] has as its target T1, Nucleoside diphosphate kinase B (Homo sapiens, UniProt P22392). Kind of data set: Binding affinity to NM23-H2 in human SiHa cells assessed as disruption of protein interaction with c-myc G-quadruplex DNA by measuring decrease in c-MYC mRNA level at 2 uM after 9 hrs by RT-PCR analysis. It counts as cell-based. The essentials: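 SiHa cells treated at 0, 0.5, 1.0, 2.0 μM for 9 h; TRIzol RNA, 1.5 μg reverse-transcribed with oligo(dT); semiquantitative PCR, 30 cycles, 58 °C annealing; bands normalized to β-actin, untreated 100%; three repeats.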

Data set [4] is described as follows: Binding affinity to Htg21 telomeric G-quadruplex DNA (unknown origin) at 40 uM after 30 mins by SPR analysis.
The target in data set [5] is T1, Nucleoside diphosphate kinase B. Kind of data set: Binding affinity to NM23-H2 (unknown origin) assessed as ratio of Kd for protein interaction with biotin-labeled Pu22 c-myc G-quadruplex DNA in presence and absence of compound after 1 hr by ELISA. (ELISA stands for enzyme-linked immunosorbent assay.)
The target is the same in data set [6]. Nature of the data set: Binding affinity to NM23-H2 in human SiHa cells assessed as disruption of protein interaction with c-myc G-quadruplex DNA by measuring decrease in c-MYC protein expresson at 2 uM after 48 hrs by Western blot analysis. It counts as cell-based. In outline:
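SiHa cells treated 48 h; lysates (30 μg) on 10% SDS-PAGE, nitrocellulose, anti-c-MYC overnight at 4 °C, HRP secondary, chemiluminescence; β-actin internal control; three repeats.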
Background: Immunoblotting shows a protein as a band on a membrane.

Data set [7] shares this target. Kind of data set: Binding affinity to NM23-H2 (unknown origin) by SPR analysis.
A short description of data set [8]: Binding affinity to biotin-labeled 18-mer duplex DNA hairpin (unknown origin) at 40 uM after 30 mins by SPR analysis.
Data set [9] concerns the target T1, Nucleoside diphosphate kinase B. Nature of the data set: Binding affinity to N-terminal NT-647-NHS labeled NM23-H2 (unknown origin) after 30 mins by MST analysis. In outline:
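NM23-H2 N-terminally labeled with RED-NHS dye (20 μM protein, 30 min dark, RT), free dye removed; 200 nM labeled protein with compound from 500 μM, 16 twofold steps, 30 min RT in 50 mM Tris-HCl pH 7.4, 150 mM NaCl, 10 mM MgCl2, 0.05% Tween-20; KD at half-plateau.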

Data set [10] has as its system SiHa. Nature of the data set: Antiproliferative activity against human SiHa cells after 48 hrs by MTT assay. It counts as functional, cell-based.
Data set [11] can be described thus: Binding affinity to biotin-labeled Pu22 c-myc G-quadruplex DNA (unknown origin) by SPR analysis.
For data set [12], the target named is T1, Nucleoside diphosphate kinase B. Kind of data set: Binding affinity to NM23-H2 (unknown origin) up to 40 uM by SPR analysis.

Calls of active or inactive are those of the source. The calls are words filed in the database; no cut-off is given here. Some results are limits rather than exact numbers.

T1 sequence (P22392 whole entry): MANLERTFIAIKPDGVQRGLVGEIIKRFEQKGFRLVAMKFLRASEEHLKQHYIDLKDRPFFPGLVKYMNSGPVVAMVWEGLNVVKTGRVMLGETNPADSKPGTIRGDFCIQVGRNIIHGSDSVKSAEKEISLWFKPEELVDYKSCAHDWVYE

Turning to `COc1cccc2c1C(=O)c1c(O)c3c(c(O)c1C2=O)C[C@@](O)(C(=O)CO)C[C@@H]3O[C@H]1C[C@H](N)[C@H](O)[C@H](C)O1` [DOXORUBICIN], the Activity with SiHa [1] was 165.9 mg; in the data set with Mus musculus it was “Toxic”. Also, in the data set with SiHa [2], the inhibition in vivo at 1 mg/kg worked out at 67.6%.

As for `O=C(CCN1CCCC1)Nc1ccc(/C=C2\CCCn3c2nc2cc(NC(=O)CCN4CCCC4)ccc2c3=O)cc1`, the result in data set [3] and in data set [6] was Active. The outcome in data set [4] and in data set [8] was inactive. The Ratio in [5] stood at 2.3. Also, the Kd (commonly the concentration at which binding is half-saturated) in [7] was 10.4 µM; in data set [9] it was 24.6 µM.

In the case of `O=C(NCCCN1CCCC1)c1ccc(/C=C2\CCn3c2nc2cc(NCCN4CCCC4)c(F)cc2c3=O)cc1`, the 50% inhibitory concentration (IC50) (as a rule, the concentration that inhibits the measured activity by half) in the data set on SiHa [10] was found to be 16.4 µM. In addition, the Kd was 2.7 µM in data set [11], 19.8 µM in [7] and 18 µM in data set [9]. Further, the result in data set [3] and in data set [6] was Active. Moreover, the result in data set [4] and in data set [8] was inactive.

With `CCN(CC)CCCNc1cc2nc3n(c(=O)c2cc1F)CC/C3=C\c1ccc(N(CC)CC)cc1O`, the outcome in data set [4] and in data set [8] was inactive. Besides, the Ratio in [5] fell in the range of 2.1 to 2.6. The Kd in data set [7] worked out at 13.9 µM; in [9] it was 11.7 µM.

`CCN(CC)CCCNC(=O)c1ccc(/C=C2\CCn3c2nc2cc(NCCN4CCCC4)c(F)cc2c3=O)cc1`: the figures for the Kd in data set [11] and in data set [7] were 3.8 µM and 7.6 µM, respectively.

As to `CCN(CC)CCCNc1cc2nc3n(c(=O)c2cc1F)CC/C3=C\c1ccc(/C=C/c2ccccn2)cc1`, the result in data set [4] and in [8] was inactive. The Ratio in [5] was in the range of 2.1 to 2.6. For the same molecule, the Kd was 13.8 µM in data set [7] and 20.8 µM in data set [9].

In the case of `CCN(CC)CCCNc1cc2nc3n(c(=O)c2cc1F)CC/C3=C\c1ccc(N(CC)CC)cc1`, the outcome in data set [12], in data set [4] and in data set [8] was inactive. For the same molecule, in [5], the Ratio was 2.1 to 2.6. The same molecule gave a Kd in data set [9] of 48.5 µM.

`CC(=O)Oc1ccc(/C=C2\CCn3c2nc2cc(NCCCN(C)C)c(F)cc2c3=O)cc1`: the Kd in data set [11] came to 35.8 µM; in data set [7], 10.1 µM; in [9], 18.9 µM. In addition, the result in data set [4] and in data set [8] was inactive.

Turning to `CCN(CC)CCCNc1cc2nc3n(c(=O)c2cc1F)CC/C3=C\c1ccc(OCc2ccccc2)c(O)c1`, the result in data set [4] and in [8] was inactive. For the same molecule, the Ratio in data set [5] is above 3. For the same molecule, the Kd was 16.7 µM in data set [7] and 25.8 µM in data set [9].

`O=c1c2cc(F)c(NCCCN3CCOCC3)cc2nc2n1CC/C2=C\c1ccc(OCc2ccccc2)cc1`: the result in data set [4] and in data set [8] was inactive. Further, in data set [5], the Ratio lay within 2.1 to 2.6. For the same molecule, the Kd in data set [7] is 18.4 µM; in data set [9], 22.3 µM.

Regarding `CN(C)CCNc1cc2nc3n(c(=O)c2cc1F)CC/C3=C\c1ccc(OCc2ccccc2)cc1O`, the outcome in data set [4] and in data set [8] was inactive. Also, the Ratio in data set [5] is above 3. Also, the Kd amounted to 8.1 µM in [7] and 6.4 µM in [9].

Values taken from ChEMBL document CHEMBL4017489, “Design, Synthesis, and Evaluation of New Selective NM23-H2 Binders as c-MYC Transcription Inhibitors via Disruption of the NM23-H2/G-Quadruplex Interaction” (J Med Chem, 2017).
